The nature of data set [1]: pilot pharmacokinetic study in rats after intravenous administration. The format is in vivo, rat. A digest of the protocol: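 Male Wistar rats (13–15 weeks, 200–220 g) were fasted overnight with free water access. They received 3 mg kg−1 i.v. in 0.9% saline. Under thiopental (70 mg kg−1), blood was taken by decapitation at 5, 10, 30, 60, 120 and 240 min (n = 5 per time). Serum was stored at −30 °C, then 100 µL was extracted into ethyl acetate with internal standard for LC–MS–MS. Non-compartmental analysis used mean concentrations: t1/2 = 0.693/λz, Cl = dose/AUC0-inf, Vss = D·AUMC/AUC².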

Data set [2] in a line: stability of DL76 in rat serum QC samples under storage and process conditions. The format is in vitro ADME. The settings on record: bench top, post preparative, freeze/thaw, long term.
Another data set has as its target human H3 receptor. The settings on record: read-out: hKi; human H3 receptor stably expressed in CHO-K1 cells; preliminary pharmacological studies; cited from earlier work.
[3] abbreviates: male, Wistar, rat, serum, iv, 3 mg/kg.

Structures are written as SMILES.

In data set [1] (setting [3]), `CC(C)(C)c1ccc(OCCCN2CCCCC2)cc1` [DL76, 1-[3-(4-tert-butylphenoxy)propyl]piperidine] gave a clearance of 217 mL/min/kg and a half-life of 1.41 h. Further, the “serum concentration of DL76 in a representative rat serum sample” value in data set [1] (rat serum after i.v. 3 mg kg^−1, time not stated) was 67.82 ng/mL. In addition, the “stability in rat serum (all storage and process tests)” value in data set [2] is recorded as “good stability”. Moreover, the Ki on human H3 receptor is 22 ± 3 nM.

What is called clearance is the rate of elimination divided by the concentration. A low value points to inefficient removal. By half-life is commonly meant how long it takes for the measured level to halve. Higher therefore signals slow loss.
